In ChEMBL document CHEMBL3259528, “Exploring 5-nitrofuran derivatives against nosocomial pathogens: synthesis, antimicrobial activity and chemometric analysis” (2014):
Values after ≈ are worked out from the molar mass of the structure shown. Active and inactive are the calls of the source. The calls are words filed in the database; no cut-off is given here.

What was measured:
[1] = test system: Candida albicans; assay: Antimicrobial activity against Candida albicans ATCC 537Y at 64 uM after 48 hrs by two-fold broth microdilution method; type: functional, organism-based
Summary of the method: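 Single top concentration of the antifungal microdilution: RPMI 1640, inoculum 0.5 McFarland diluted in saline/RPMI, 35 °C for 48 h. Activity is judged at the highest tested level, 64 µM. Run in triplicate.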

[2] = test system: Escherichia coli; assay: Antimicrobial activity against Escherichia coli ATCC 25922 at 128 uM after 24 to 48 hrs by two-fold broth microdilution method; type: functional, organism-based
Summary of the method: (§1)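 Antibacterial microdilution in CAMH, inoculum 0.5 McFarland diluted in saline/CAMH, 35 °C for 18 h, with further reads at 24 and 48 h. Activity is scored at the maximum tested concentration, 128 µM. Triplicate.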

[3] = test system: Staphylococcus aureus; assay: Antimicrobial activity against Staphylococcus aureus ATCC 29213 after 18 hrs by modified broth microdilution method; type: functional
Summary of the method: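 PGI90, the concentration giving 90% growth inhibition, fitted with an exponential growth curve from at least seven concentrations of the MIC assay. Inhibition % = [(Ac − Ap)/Ac] × 100 from A620 of drug-free control versus drug-treated culture. Checked by a modified broth microdilution (Phase 2).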

[4] = test system: Staphylococcus aureus; assay: Antimicrobial activity against Staphylococcus aureus ATCC 29213 after 24 to 48 hrs by two-fold broth microdilution method; type: functional
[5] = test system: Enterococcus faecalis; assay: Antimicrobial activity against Enterococcus faecalis ATCC 29212 after 24 to 48 hrs by two-fold broth microdilution method; type: functional
[6] = test system: Serratia marcescens; assay: Antimicrobial activity against Serratia marcescens ATCC 14576 at 128 uM after 24 to 48 hrs by two-fold broth microdilution method; type: functional, organism-based; summary of the method: as §1
[7] = test system: Enterobacter cloacae; assay: Antimicrobial activity against Enterobacter cloacae ATCC 23355 at 128 uM after 24 to 48 hrs by two-fold broth microdilution method; type: functional, organism-based; summary of the method: as §1
[8] = test system: Klebsiella pneumoniae; assay: Antimicrobial activity against Klebsiella pneumoniae ATCC 700603 at 128 uM after 24 to 48 hrs by two-fold broth microdilution method; type: functional, organism-based; summary of the method: as §1
[9] = test system: Candida albicans; assay: Antimicrobial activity against Candida albicans ATCC 537Y after 48 hrs by two-fold broth microdilution method; type: functional
Summary of the method: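 Two-fold serial dilutions in RPMI 1640 per CLSI M27-A2. Stocks in DMSO/RPMI 1:20 v/v. Test range 1.0–64 µM. Inoculum set to 0.5 McFarland, then diluted in saline and RPMI 1640. Plates held at 35 °C for 48 h. MIC is the lowest concentration giving prominent growth reduction. Run in triplicate.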

[10] = test system: Escherichia coli; assay: Antimicrobial activity against Escherichia coli ATCC 25922 after 24 to 48 hrs by two-fold broth microdilution method; type: functional

SMILES | Activity [1] | Activity [2] | log(1/MIC>90) [3] | MIC [4] [µM] | MIC90 [4] [µM] | MIC [5] [µM] | MIC90 [5] [µM] | Activity [6] | Activity [7] | Activity [8] | MIC [9] [µM] | MIC90 [9] [µM] | MIC [10] [µM] | MIC90 [10] [µM]
CC(C)(C)c1ccc(C(=O)N/N=C/c2ccc([N+](=O)[O-])o2)cc1 | inactive | inactive | 5.28 | 4 (≈ 1.26 µg/mL) | 5.28 (≈ 1.66 µg/mL) | 32 (≈ 10.1 µg/mL) | 59.8 (≈ 18.9 µg/mL) | inactive | inactive | inactive |  |  |  | 
O=C(N/N=C/c1ccc([N+](=O)[O-])o1)c1ccc(Cl)c(Cl)c1 |  |  | 5.5 | 4 (≈ 1.31 µg/mL) | 7.49 (≈ 2.46 µg/mL) | 32 (≈ 10.5 µg/mL) | 59.7 (≈ 19.6 µg/mL) | inactive | inactive | inactive | 16 (≈ 5.25 µg/mL) | 32.2 (≈ 10.6 µg/mL) | 64 (≈ 21 µg/mL) | 85 (≈ 27.9 µg/mL)
O=C(N/N=C/c1ccc([N+](=O)[O-])o1)c1ccc(C(F)(F)F)cc1 |  |  | 5.36 | 4 (≈ 1.31 µg/mL) | 4.34 (≈ 1.42 µg/mL) | 32 (≈ 10.5 µg/mL) | 60.9 (≈ 19.9 µg/mL) | inactive | inactive | inactive | 32 (≈ 10.5 µg/mL) | 47.8 (≈ 15.6 µg/mL) | 64 (≈ 20.9 µg/mL) | 92.2 (≈ 30.2 µg/mL)
CC(=O)N1N=C(c2ccc(F)cc2)OC1c1ccc([N+](=O)[O-])o1 (configuration not stated) |  |  | 5.07 | 8 (≈ 2.55 µg/mL) | 8.43 (≈ 2.69 µg/mL) | 64 (≈ 20.4 µg/mL) | 97.3 (≈ 31.1 µg/mL) | inactive | inactive | inactive | 32 (≈ 10.2 µg/mL) | 43.1 (≈ 13.8 µg/mL) | 64 (≈ 20.4 µg/mL) | 91 (≈ 29.1 µg/mL)
CCc1ccc(C2=NN(C(C)=O)C(c3ccc([N+](=O)[O-])o3)O2)cc1 (configuration not stated) |  | inactive | 4.99 | 8 (≈ 2.63 µg/mL) | 10.2 (≈ 3.34 µg/mL) |  |  | inactive | inactive | inactive | 32 (≈ 10.5 µg/mL) | 48.2 (≈ 15.9 µg/mL) |  | 
CCc1ccc(C(=O)N/N=C/c2ccc([N+](=O)[O-])o2)cc1 |  |  | 5.43 | 4 (≈ 1.15 µg/mL) | 3.68 (≈ 1.06 µg/mL) | 64 (≈ 18.4 µg/mL) | 69.1 (≈ 19.9 µg/mL) | inactive | inactive | inactive | 32 (≈ 9.19 µg/mL) | 54 (≈ 15.5 µg/mL) | 64 (≈ 18.4 µg/mL) | 110 (≈ 31.7 µg/mL)
Cc1cc(NS(=O)(=O)c2ccc(N)cc2)no1 [SULFAMETHOXAZOLE] |  |  |  |  |  |  |  | inactive |  |  |  |  | 16 (≈ 4.05 µg/mL) | 
O=C(N/N=C/c1ccc([N+](=O)[O-])o1)c1ccc(Cl)cc1 |  |  | 5.26 | 4 (≈ 1.17 µg/mL) | 5.52 (≈ 1.62 µg/mL) | 32 (≈ 9.4 µg/mL) | 40.7 (≈ 12 µg/mL) | inactive | inactive | inactive | 32 (≈ 9.4 µg/mL) | 53 (≈ 15.6 µg/mL) | 64 (≈ 18.8 µg/mL) | 102 (≈ 30 µg/mL)
COc1ccc(C2=NN(C(C)=O)C(c3ccc([N+](=O)[O-])o3)O2)cc1 (configuration not stated) | inactive | inactive | 4.96 | 8 (≈ 2.65 µg/mL) | 10.9 (≈ 3.6 µg/mL) |  |  | inactive | inactive | inactive |  |  |  | 
COc1ccc(C(=O)N/N=C/c2ccc([N+](=O)[O-])o2)cc1 |  |  | 5.39 | 4 (≈ 1.16 µg/mL) | 4.11 (≈ 1.19 µg/mL) | 8 (≈ 2.31 µg/mL) | 14.6 (≈ 4.23 µg/mL) | inactive | inactive | inactive | 32 (≈ 9.26 µg/mL) | 54.6 (≈ 15.8 µg/mL) | 32 (≈ 9.26 µg/mL) | 84 (≈ 24.3 µg/mL)
CCOc1ccc(C(=O)N/N=C/c2ccc([N+](=O)[O-])o2)cc1 | inactive | inactive | 5.43 | 2 (≈ 0.607 µg/mL) | 3.7 (≈ 1.12 µg/mL) | 32 (≈ 9.7 µg/mL) | 34.9 (≈ 10.6 µg/mL) | inactive | inactive | inactive |  |  |  | 
CCCCc1ccc(C2=NN(C(C)=O)C(c3ccc([N+](=O)[O-])o3)O2)cc1 (configuration not stated) | inactive | inactive | 4.73 | 16 (≈ 5.72 µg/mL) | 18.5 (≈ 6.6 µg/mL) |  |  | inactive | inactive | inactive |  |  |  | 
CCCCOc1ccc(C2=NN(C(C)=O)C(c3ccc([N+](=O)[O-])o3)O2)cc1 (configuration not stated) |  |  | 4.77 | 16 (≈ 5.97 µg/mL) | 16.9 (≈ 6.3 µg/mL) |  |  | inactive | inactive | inactive | 32 (≈ 11.9 µg/mL) | 41 (≈ 15.3 µg/mL) | 64 (≈ 23.9 µg/mL) | 77.9 (≈ 29.1 µg/mL)
CC(=O)N1N=C(c2ccc(C)cc2)OC1c1ccc([N+](=O)[O-])o1 (configuration not stated) |  | inactive | 4.91 | 8 (≈ 2.52 µg/mL) | 12.2 (≈ 3.85 µg/mL) |  |  | inactive | inactive | inactive | 32 (≈ 10.1 µg/mL) | 49.9 (≈ 15.7 µg/mL) |  | 
CCCc1ccc(C2=NN(C(C)=O)C(c3ccc([N+](=O)[O-])o3)O2)cc1 (configuration not stated) |  | inactive | 4.81 | 8 (≈ 2.75 µg/mL) | 15.4 (≈ 5.28 µg/mL) |  |  | inactive | inactive | inactive | 32 (≈ 11 µg/mL) | 46 (≈ 15.8 µg/mL) |  | 
CC(=O)N1N=C(c2ccccc2)OC1c1ccc([N+](=O)[O-])o1 (configuration not stated) |  | inactive | 5.05 | 4 (≈ 1.21 µg/mL) | 8.93 (≈ 2.69 µg/mL) | 32 (≈ 9.64 µg/mL) | 52.9 (≈ 15.9 µg/mL) | inactive | inactive | inactive | 8 (≈ 2.41 µg/mL) | 15.8 (≈ 4.77 µg/mL) |  | 
Cc1ccc(C(=O)N/N=C/c2ccc([N+](=O)[O-])o2)cc1 |  | inactive | 4.97 | 8 (≈ 2.19 µg/mL) | 9.42 (≈ 2.57 µg/mL) | 8 (≈ 2.19 µg/mL) | 14.2 (≈ 3.87 µg/mL) | inactive | inactive | inactive | 32 (≈ 8.74 µg/mL) | 58.3 (≈ 15.9 µg/mL) |  | 
O=C(N/N=C/c1ccc([N+](=O)[O-])o1)c1ccc(Cl)cc1Cl |  |  | 5.13 | 4 (≈ 1.31 µg/mL) | 4.83 (≈ 1.58 µg/mL) | 32 (≈ 10.5 µg/mL) | 58.7 (≈ 19.3 µg/mL) | inactive | inactive | inactive | 32 (≈ 10.5 µg/mL) | 48 (≈ 15.8 µg/mL) | 64 (≈ 21 µg/mL) | 87.7 (≈ 28.8 µg/mL)
CC(=O)N1N=C(c2ccc(I)cc2)OC1c1ccc([N+](=O)[O-])o1 (configuration not stated) | inactive | inactive | 5.13 | 4 (≈ 1.71 µg/mL) | 6.29 (≈ 2.69 µg/mL) |  |  | inactive | inactive | inactive |  |  |  | 
O=C(N/N=C/c1ccc([N+](=O)[O-])o1)c1ccccc1 |  |  | 5.28 | 4 (≈ 1.04 µg/mL) | 5.27 (≈ 1.37 µg/mL) | 32 (≈ 8.3 µg/mL) | 58.8 (≈ 15.2 µg/mL) | inactive | inactive | inactive | 32 (≈ 8.3 µg/mL) | 60.3 (≈ 15.6 µg/mL) | 16 (≈ 4.15 µg/mL) | 30.4 (≈ 7.89 µg/mL)
CCC(C)n1ncn(-c2ccc(N3CCN(c4ccc(OCC5COC(Cn6cncn6)(c6ccc(Cl)cc6Cl)O5)cc4)CC3)cc2)c1=O (configuration not stated) [ITRACONAZOLE] |  |  |  |  |  |  |  |  |  |  | < 20 |  |  | 
